The text below walks through data of ChEMBL document CHEMBL4513216, “Probing the Open Global Health Chemical Diversity Library for Multistage-Active Starting Points for Next-Generation Antimalarials” (ACS Infect Dis, 2020).

Each structure is given as a SMILES string.

This data set is described as follows: Toxicity liver stage against HepG2, at 10uM. Type of data set: cell-based. Also noted: test concentration 10 uM, cell line HepG2-A16-CD81EGFP. The following applies: human, HepG2-A16-CD81EGFP cells; read-out: INHIBITION
The gist of the method:
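Uninfected HepG2-A16-CD81EGFP cells, 3 × 10^3 per well, 1536-well, plated on prespotted compound at 10 μM final, parasite-free screening media added to match infected plates; puromycin 10 μM positive, DMSO 0.5% negative; run in parallel with 48 h PbLuc assay at 37 °C, 5% CO2; viability by CellTiter-Glo luminescence, normalized to controls.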
With `c1cc2c(cc1CN1CCC(Cc3noc(C4CC4)n3)CC1)OCCO2`, the cytotoxicity at 10 µM stood at 14.9%. In the case of `CN1CCN(C2COC3(CCN(CC4CC4)CC3)C2)CC1` (configuration not stated), the cytotoxicity at 10 µM was -6.81%. The value for `CC1CN(CC(=O)Nc2ccncc2)CCN1Cc1nccn1C` (configuration not stated) was -13.7%. Under `CCN(CC)C(=O)Cn1cc(C(=O)NCCc2scnc2C)nn1` stands -4.47%; under `CCOCC(=O)NC(C#N)c1cnn(-c2ccccc2)c1` (configuration not stated), -4.39%; under `Cc1ccsc1[C@@H]1CCN(C(=O)c2ccc(-c3cc[nH]n3)cc2)C[C@H]1O`, 4.28%. The value for `O=C(Nc1cccnc1)NC1CCN(c2ccccc2OC(F)F)C1` (configuration not stated) was 12.1%; that for `CC(NC(=O)NCc1cccnc1N(C)C)c1cccs1` (configuration not stated) was 1.76%. As for `O=C1NCC2CN(Cc3ccccc3OCc3ccccn3)CCN12` (configuration not stated), the cytotoxicity at 10 µM is -1.36%. Consider `CCn1c(Cn2cncn2)nnc1C1CCN(C2CCOCC2)CC1`, for which the cytotoxicity at 10 µM was found to be 9.23%. On to `Cc1ccnc(NC(=O)c2cccc(OCc3nnnn3C)c2)c1`, for which the cytotoxicity at 10 µM was -0.319%.

Take `O=C(Nc1cc(-c2ccncc2)no1)C1CCCCC1`: the cytotoxicity at 10 µM is -5.37%. Consider `CC(C)(C)OC(=O)N1CCCN(c2nnc(Br)s2)CC1`, for which the cytotoxicity at 10 µM amounted to 10.5%.

Regarding `COc1ccc(CN(Cc2cncn2C)CC2CCCO2)c(OC)c1` (configuration not stated), the cytotoxicity at 10 µM was -4.48%. Under `CN1CCN([C@@H]2CCN(CC3=Cc4cc(Cl)ccc4OC3)C[C@H]2O)CC1` stands -5.87%; under `COc1ccccc1CC(NC(=O)N1CCOCC1)C(C)C` (configuration not stated), 4.29%; under `CN(Cc1nccn1C)S(=O)(=O)c1cccc(C#N)c1`, 15.1%. Under `COc1ccc(S(=O)(=O)NCc2cccnc2N(C)C)cc1F` stands 5.8%.

Regarding `CCOc1ccc(C(=O)NCc2ccnc(N3CCCC3)c2)cn1`, the cytotoxicity at 10 µM came out at 6.62%. Under `O=C(c1cnc(OCC(F)(F)F)c(Cl)c1)N1CCc2ccc(O)cc2C1` stands -5.38%; under `O=C(O)c1cc(-c2ccoc2)cc(S(=O)(=O)NCc2ccccn2)c1`, -47.6%; under `O=C(Cn1ccc2ccccc21)N1CCC(Oc2cnccn2)CC1`, 4.61%.

As to `Cc1ccc(Cl)c(CN2CCC3(CC2)C(C(=O)O)CC(=O)N3C)c1F` (configuration not stated), the cytotoxicity at 10 µM worked out at 2.64%. Under `CNc1cncc(C2CCN(C(=O)c3coc(C)n3)CC2)n1` stands 0.109%. The value for `O=C(C1CCCO1)N1CCC(n2cc(-c3ccc(F)cc3)nn2)CC1` (configuration not stated) was -1.41%. Under `CS(=O)(=O)NCc1nnc2n1CCN(CC1CC1)C2` stands -0.285%; under `CS(=O)(=O)N1C[C@@H](Oc2ccccn2)[C@H]2OCCC[C@H]21`, 7.78%. Turning to `CC(C)Cc1cc(C(=O)NC(C)(C)CN2CCCCCC2)on1`, the cytotoxicity at 10 µM is -4.75%. Under `Cc1cccc(C2(O)CCN(Cc3ccccc3N3CCCC3)CC2)c1` stands 10.6%.

Consider `N#Cc1ccccc1OCCN1CCN(C(=O)C2CCCC2)CC1`, for which the cytotoxicity at 10 µM is -52.1%.

On to `CCNC(=O)CNS(=O)(=O)c1cc(Br)ccc1F`, for which the cytotoxicity at 10 µM was -55.4%. Under `COCC(=O)N1CCN(CC2CC2)c2ncccc2C1` stands -100%. The value for `O=c1[nH]c(-c2ccc(F)cc2)nc2c1CCNC2` was -2.47%; that for `O=C(c1ccc2[nH]cnc2c1)N1CCC(COc2ccccn2)CC1` was -2.91%. The value for `O=C(CSCC1CC1)N1CCCC(c2nccn2Cc2ccccn2)C1` (configuration not stated) was 1.34%. For the molecule `CC1CCN(C(=O)CSCc2noc(C(C)C)n2)CC1`, the cytotoxicity at 10 µM turned out to be 1.4%. The value for `COC(=O)[C@H]1CN(C(=O)c2cscn2)C[C@@H]1c1ccc(F)cc1` was -26.3%; that for `O=C(NC1CCC(O)CC1)c1ccc2nc(-c3ccc(F)cc3)cn2c1` (configuration not stated) was 1.31%; that for `CC(C)NC(=O)[C@H]1C[C@@H]2[C@@H](C1)OCCN2Cc1cccs1` was 10.3%.

`Cc1ncc(CN(Cc2ccccn2)Cc2ccccc2Cl)n1C`: the cytotoxicity at 10 µM was -1.45%.

As to `Cc1cccc2[nH]c(C3CCN(C(=O)c4ccc[nH]4)CC3)nc12`, the cytotoxicity at 10 µM was 6.01%. Under `CCN1CCN(C)C2(CCN(C(=O)CC(F)(F)F)CC2)C1=O` stands 0.797%; under `OC1(CNCCc2nc(Cc3ccccc3)no2)CNCCOC1` (configuration not stated), 4.43%; under `COC(=O)[C@H](CC(C)C)NC(=O)c1snnc1-c1ccc(OC)cc1`, 10.1%.

Consider `Cn1ccnc1N1CCN(C(=O)Cc2ccc(F)cc2)CC1`, for which the cytotoxicity at 10 µM was found to be 4.73%. The value for `c1ccc(Cc2noc(CNC3CCc4ncnn4C3)n2)cc1` (configuration not stated) was -5.99%; that for `CN1CCN(Cc2cn3c(n2)CN(Cc2ccccn2)CC3)CC1` was -117%. In the case of `O=c1n(CCNCc2cccc3ccccc23)nc2ccccn12`, the cytotoxicity at 10 µM is 0.551%. Under `O=c1ccc2c(n1Cc1cccnc1)CCN(Cc1ccoc1)CC2` stands -140%; under `COCc1noc(CCNC(=O)c2ccc(C3CCCO3)s2)n1` (configuration not stated), 3.19%; under `CCC(CO)N(CC=C(C)C)Cc1ccsc1` (configuration not stated), 6.07%.

In the case of `Cc1nn2cccnc2c1C(=O)NCc1ccnc(OCC2CC2)c1`, the cytotoxicity at 10 µM was -41.6%.

For the molecule `NCC1CCCN(c2nc(-c3ccccc3)nc3c2CCNCC3)C1` (configuration not stated), the cytotoxicity at 10 µM was -10.3%. In the case of `COc1cccc(C(C)N2CCN(S(=O)(=O)CCCF)CC2)c1` (configuration not stated), the cytotoxicity at 10 µM turned out to be 2.5%.

With `CNC(=O)C1(c2cnccn2)CCCN1C(=O)c1cccnc1OC` (configuration not stated), the cytotoxicity at 10 µM was -8.55%. Under `COc1ccc(C(=O)n2nc(C)c(C)c2C)cc1` stands 6.06%; under `Cc1ccc(-c2cc(CNC(=O)N3CCC(N(C)C)CC3)on2)cc1`, -10.8%. For `Cc1cccc(C)c1OCCNC(=O)NC(C)c1nncn1C` (configuration not stated), the cytotoxicity at 10 µM is 7.8%. Under `O=C(c1cnccn1)N1CCCC2(CCN(Cc3cccnc3)C2)C1` (configuration not stated) stands -129%; under `CC(C(=O)N1CCCCC1)N1CCN(c2nccs2)CC1` (configuration not stated), 22.1%; under `CC(C)c1nnc2ccc(N3CCC(C(N)=O)CC3)nn12`, 8.63%. The value for `CS(=O)(=O)N1Cc2ccccc2C2(CCN(C(=O)c3ccno3)CC2)C1` was 6.31%; that for `CC(C)C(C)(O)CNC(=O)Nc1ccccn1` (configuration not stated) was 4.77%; that for `CN(CCNc1ncc2c(n1)CCN2c1ccccc1)S(C)(=O)=O` was 0.557%. The value for `COc1ccsc1C(=O)N1CCCC(n2nc(C)cc2C)C1` (configuration not stated) was -9.41%; that for `O=C(C1CCC1)N1CCN(Cc2ccsc2)[C@H]2CS(=O)(=O)C[C@H]21` was -12%.

For `CC(C)n1nc(CN(C)C)c2c1CN(CC1CC1)CC2`, the cytotoxicity at 10 µM was -3.15%. Take `CC(=O)c1c(C)nn(S(=O)(=O)c2ccc(Cl)cc2)c1C`: the cytotoxicity at 10 µM was -6.74%.

As to `C[C@@H]1CN(Cc2cc3ccccc3n2C)CC[C@]1(C)O`, the cytotoxicity at 10 µM was 8.35%. Under `O=C(NS(=O)(=O)c1cccc(C(F)(F)F)c1)c1cscn1` stands 1.67%. For the molecule `O=C1CN(C(=O)c2nnn(-c3ccc(C(F)(F)F)cc3)n2)CCN1`, the cytotoxicity at 10 µM is -2.77%.

As to `COCCN1CCC2(CC1)CC(CC(N)=O)c1ccc(F)cc12` (configuration not stated), the cytotoxicity at 10 µM came to 8.98%. Under `CC(C(=O)NC1CCCC1)S(=O)(=O)Cc1noc(C(C)(C)C)n1` (configuration not stated) stands -9.41%. The value for `O=S(=O)(N1CCCCC1)N1CCC(Oc2cnccn2)CC1` was -14.1%; that for `COc1ccccc1-c1noc(CN2CCCC2Cn2cccn2)n1` (configuration not stated) was -8.95%; that for `COc1ccc(-c2nnsc2C(=O)N2CCOCC2)cc1` was 3.03%. The value for `Cc1cc(C(=O)N2CCc3nnc(N)cc3C2)c(C)n1C1CC1` was -3.71%. As to `CC(NC(=O)C1CCN(S(N)(=O)=O)CC1)c1cccc(OC(F)F)c1` (configuration not stated), the cytotoxicity at 10 µM is -8.5%. With `COCCS(=O)(=O)NC(=O)c1nnn(-c2ccc(F)cc2)c1C1CC1`, the cytotoxicity at 10 µM turned out to be 0.188%.

Turning to `CC(=O)NCc1nccnc1C1CCN(C(=O)c2cc[nH]n2)CC1`, the cytotoxicity at 10 µM was -6.74%.

For `CC(C)(C)C(=O)N1CCCC1c1ccc(C(=O)N2CCOCC2)s1` (configuration not stated), the cytotoxicity at 10 µM was -145%. On to `CCCc1cc(NC2CCc3nc(C)nn3C2)n2ncnc2n1` (configuration not stated), for which the cytotoxicity at 10 µM is -10.4%. On to `O=C(c1ccoc1)N1CCN(Cc2ccccc2F)CC1`, for which the cytotoxicity at 10 µM is -13.2%.

Take `COc1ccc(OC)c(C(C(=O)O)N2CCSCC2)c1` (configuration not stated): the cytotoxicity at 10 µM is -1.02%.

Regarding `COc1ccccc1C(C)NC(=O)N1CCN(Cc2ccc(Br)s2)CC1` (configuration not stated), the cytotoxicity at 10 µM came to 10.5%.

`Cc1nn(C)c2c(NCCCn3cccn3)nc(C(C)C)nc12`: the cytotoxicity at 10 µM was found to be 6.67%.

Consider `Clc1ccccc1CNC(Cn1cncn1)c1ccccc1` (configuration not stated), for which the cytotoxicity at 10 µM was -2.88%. The value for `O=C(c1ccncc1)N1CC[C@@H]2[C@@H](CC1)OCCN2c1cccnc1` was 8.25%; that for `CN1CCCCC12CCN(c1nncs1)C2` (configuration not stated) was 7.1%. Under `CCN1C(=O)CC(c2cnn(C)c2)C12CCN(C(=O)C1CC=CC1)CC2` (configuration not stated) stands 5.13%; under `Cc1cc(NCCC(=O)NC(C)C)nc(-c2ccncc2)n1`, -6.74%. The value for `CN1CCCN(C[C@@H]2CN(c3nc(C(N)=O)cs3)C[C@@H]2CO)CC1` was 2.67%. As to `CCCc1nnsc1C(=O)NCC1CCN(S(C)(=O)=O)CC1`, the cytotoxicity at 10 µM is -19.7%.

As to `Nc1ncc(-c2ccc(NC(=O)[C@@H]3CCCCN3)cc2)cn1`, the cytotoxicity at 10 µM was -4.44%. Consider `Cn1ccnc1CN1CCCC(Cc2ccnc3ccncc23)CC1` (configuration not stated), for which the cytotoxicity at 10 µM is -0.751%.

As to `O=C(c1cccs1)N1CCCn2c(nc(CN3CCCC3)cc2=O)C1`, the cytotoxicity at 10 µM was -3.32%. In the case of `O=C1CC(N(C(=O)c2ccc(-n3cccc3)cc2)C2CC2)C(=O)N1` (configuration not stated), the cytotoxicity at 10 µM was -1.67%.
